Measurements: publication PMC7825275 (Cancer chemotherapy and pharmacology, 2019)

System: patients with advanced solid tumors
Assay: Toxicity by grade
Type: in vivo, human
Method in brief: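 Adverse events were tabulated descriptively as maximum grade in three groups: the chemotherapy-only lead-in cycle, the first veliparib-containing cycle, and all cycles. CBC and serum chemistry including liver function tests were drawn weekly during cycles 1–2, then at the start of every cycle. Veliparib was oral, twice daily on days 1–7; carboplatin/paclitaxel were IV every 21 days.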

[1] = first cycle including veliparib with carboplatin and paclitaxel, n=73
[2] = veliparib with carboplatin and paclitaxel

## C[C@]1(c2nc3c(C(N)=O)cccc3[nH]2)CCCN1 [veliparib]
[1]
  Fever, Grade 4: 0 number of patients (%)
  Flu like symptoms, Any Grade: 1 (1) number of patients (%)
  Flu like symptoms, Grade 1: 1 (1) number of patients (%)
  Flu like symptoms, Grade 2: 0 number of patients (%)
  Flu like symptoms, Grade 3: 0 number of patients (%)
  Flu like symptoms, Grade 4: 0 number of patients (%)
  Flushing, Any Grade: 2 (3) number of patients (%)
  Flushing, Grade 1: 2 (3) number of patients (%)
  Flushing, Grade 2: 0 number of patients (%)
  Flushing, Grade 3: 0 number of patients (%)
  Flushing, Grade 4: 0 number of patients (%)
  Headache, Any Grade: 3 (4) number of patients (%)
  Headache, Grade 1: 3 (4) number of patients (%)
  Headache, Grade 2: 0 number of patients (%)
  Headache, Grade 3: 0 number of patients (%)
  Headache, Grade 4: 0 number of patients (%)
  Hiccups, Any Grade: 1 (1) number of patients (%)
  Hiccups, Grade 1: 1 (1) number of patients (%)
  Hiccups, Grade 2: 0 number of patients (%)
  Hiccups, Grade 3: 0 number of patients (%)
  Hiccups, Grade 4: 0 number of patients (%)
  Hypoalbuminemia, Any Grade: 3 (4) number of patients (%)
  Hypoalbuminemia, Grade 1: 1 (1) number of patients (%)
  Hypoalbuminemia, Grade 2: 2 (3) number of patients (%)
  Hypoalbuminemia, Grade 3: 0 number of patients (%)
  Hypoalbuminemia, Grade 4: 0 number of patients (%)
  Hypocalcemia, Any Grade: 2 (3) number of patients (%)
  Hypocalcemia, Grade 1: 0 number of patients (%)
  Hypocalcemia, Grade 2: 1 (1) number of patients (%)
  Hypocalcemia, Grade 3: 1 (1) number of patients (%)
  Hypocalcemia, Grade 4: 0 number of patients (%)
  Hypomagnesemia, Any Grade: 1 (1) number of patients (%)
  Hypomagnesemia, Grade 1: 0 number of patients (%)
  Hypomagnesemia, Grade 2: 1 (1) number of patients (%)
  Hypomagnesemia, Grade 3: 0 number of patients (%)
  Hypomagnesemia, Grade 4: 0 number of patients (%)
  Hyponatremia, Any Grade: 5 (7) number of patients (%)
  Hyponatremia, Grade 1: 3 (4) number of patients (%)
  Hyponatremia, Grade 2: 0 number of patients (%)
  Hyponatremia, Grade 3: 1 (1) number of patients (%)
  Hyponatremia, Grade 4: 1 (1) number of patients (%)
  Hypophosphatemia, Any Grade: 1 (1) number of patients (%)
  Hypophosphatemia, Grade 1: 0 number of patients (%)
  Hypophosphatemia, Grade 2: 0 number of patients (%)
  Hypophosphatemia, Grade 3: 1 (1) number of patients (%)
  Hypophosphatemia, Grade 4: 0 number of patients (%)
  Insomnia, Any Grade: 1 (1) number of patients (%)
  Insomnia, Grade 1: 1 (1) number of patients (%)
  Insomnia, Grade 2: 0 number of patients (%)
  Insomnia, Grade 3: 0 number of patients (%)
  Insomnia, Grade 4: 0 number of patients (%)
  Lymphocyte count decreased, Any Grade: 14 (19) number of patients (%)
  Lymphocyte count decreased, Grade 1: 2 (3) number of patients (%)
  Lymphocyte count decreased, Grade 2: 8 (11) number of patients (%)
  Lymphocyte count decreased, Grade 3: 3 (4) number of patients (%)
  Lymphocyte count decreased, Grade 4: 1 (1) number of patients (%)
  Mucositis oropharyngeal, Any Grade: 3 (4) number of patients (%)
  Mucositis oropharyngeal, Grade 1: 3 (4) number of patients (%)
  Mucositis oropharyngeal, Grade 2: 0 number of patients (%)
  Mucositis oropharyngeal, Grade 3: 0 number of patients (%)
  Mucositis oropharyngeal, Grade 4: 0 number of patients (%)
  Muscle weakness, Grade 1: 1(1) number of patients (%)
  Muscle weakness, Grade 2: 1 (1) number of patients (%)
  Muscle weakness, Grade 3: 0 number of patients (%)
  Muscle weakness, Grade 4: 0 number of patients (%)
  Myalgia, Any Grade: 8 (11) number of patients (%)
  Myalgia, Grade 1: 6 (8) number of patients (%)
  Myalgia, Grade 2: 2 (3) number of patients (%)
  Myalgia, Grade 3: 0 number of patients (%)
  Myalgia, Grade 4: 0 number of patients (%)
  Nausea, Any Grade: 28 (38) number of patients (%)
  Nausea, Grade 1: 22 (30) number of patients (%)
  Nausea, Grade 2: 5 (7) number of patients (%)
  Nausea, Grade 3: 1 (1) number of patients (%)
  Nausea, Grade 4: 0 number of patients (%)
  Neutrophil count decreased, Any Grade: 42 (57) number of patients (%)
  Neutrophil count decreased, Grade 1: 1 (1) number of patients (%)
  Neutrophil count decreased, Grade 2: 4 (5) number of patients (%)
  Neutrophil count decreased, Grade 3: 14 (19) number of patients (%)
  Neutrophil count decreased, Grade 4: 23 (31) number of patients (%)
  Non-cardiac chest pain, Any Grade: 1 (1) number of patients (%)
  Non-cardiac chest pain, Grade 1: 1 (1) number of patients (%)
  Non-cardiac chest pain, Grade 2: 0 number of patients (%)
  Non-cardiac chest pain, Grade 3: 0 number of patients (%)
  Non-cardiac chest pain, Grade 4: 0 number of patients (%)
  Paresthesia, Any Grade: 1 (1) number of patients (%)
  Paresthesia, Grade 1: 1 (1) number of patients (%)
  Paresthesia, Grade 2: 0 number of patients (%)
  Paresthesia, Grade 3: 0 number of patients (%)
  Paresthesia, Grade 4: 0 number of patients (%)
  Peripheral sensory neuropathy, Any Grade: 7 (10) number of patients (%)
  Peripheral sensory neuropathy, Grade 1: 7 (10) number of patients (%)
  Peripheral sensory neuropathy, Grade 2: 0 number of patients (%)
  Peripheral sensory neuropathy, Grade 3: 0 number of patients (%)
  Peripheral sensory neuropathy, Grade 4: 0 number of patients (%)
  Platelet count decreased, Any Grade: 13 (18) number of patients (%)
  Platelet count decreased, Grade 1: 7 (10) number of patients (%)
  Platelet count decreased, Grade 2: 2 (3) number of patients (%)
  Platelet count decreased, Grade 3: 4 (5) number of patients (%)
  Platelet count decreased, Grade 4: 0 number of patients (%)
  Presyncope, Any Grade: 1 (1) number of patients (%)
  Presyncope, Grade 1: 0 number of patients (%)
  Presyncope, Grade 2: 0 number of patients (%)
  Presyncope, Grade 3: 1 (1) number of patients (%)
  Presyncope, Grade 4: 0 number of patients (%)
  Pruritus, Any Grade: 3 (4) number of patients (%)
  Pruritus, Grade 1: 3 (4) number of patients (%)
  Pruritus, Grade 2: 0 number of patients (%)
  Pruritus, Grade 3: 0 number of patients (%)
  Pruritus, Grade 4: 0 number of patients (%)
  Purpura, Any Grade: 1 (1) number of patients (%)
  Purpura, Grade 1: 1 (1) number of patients (%)
  Purpura, Grade 2: 0 number of patients (%)
  Purpura, Grade 3: 0 number of patients (%)
  Purpura, Grade 4: 0 number of patients (%)
  Rash maculopapular, Any Grade: 2 (3) number of patients (%)
  Rash maculopapular, Grade 1: 2 (3) number of patients (%)
  Rash maculopapular, Grade 2: 0 number of patients (%)
  Rash maculopapular, Grade 3: 0 number of patients (%)
  Rash maculopapular, Grade 4: 0 number of patients (%)
  Sepsis, Any Grade: 2 (3) number of patients (%)
  Sepsis, Grade 1: 0 number of patients (%)
  Sepsis, Grade 2: 0 number of patients (%)
  Sepsis, Grade 3: 0 number of patients (%)
  Sepsis, Grade 4: 2 (3) number of patients (%)
  Sinus disorder, Any Grade: 1 (1) number of patients (%)
  Sinus disorder, Grade 1: 1 (1) number of patients (%)
  Sinus disorder, Grade 2: 0 number of patients (%)
  Sinus disorder, Grade 3: 0 number of patients (%)
  Sinus disorder, Grade 4: 0 number of patients (%)
  Tremor, Any Grade: 1 (1) number of patients (%)
  Tremor, Grade 1: 1 (1) number of patients (%)
  Tremor, Grade 2: 0 number of patients (%)
  Tremor, Grade 3: 0 number of patients (%)
  Tremor, Grade 4: 0 number of patients (%)
  Upper respiratory infection, Any Grade: 1 (1) number of patients (%)
  Upper respiratory infection, Grade 1: 0 number of patients (%)
  Upper respiratory infection, Grade 2: 1 (1) number of patients (%)
  Upper respiratory infection, Grade 3: 0 number of patients (%)
  Upper respiratory infection, Grade 4: 0 number of patients (%)
  Vomiting, Any Grade: 9 (12) number of patients (%)
  Vomiting, Grade 1: 7 (10) number of patients (%)
  Vomiting, Grade 2: 2 (3) number of patients (%)
  Vomiting, Grade 3: 0 number of patients (%)
  Vomiting, Grade 4: 0 number of patients (%)
  Weight loss, Any Grade: 2 (3) number of patients (%)
  Weight loss, Grade 1: 2 (3) number of patients (%)
  Weight loss, Grade 2: 0 number of patients (%)
  Weight loss, Grade 3: 0 number of patients (%)
  Weight loss, Grade 4: 0 number of patients (%)
  White blood cell decreased, Any Grade: 40 (55) number of patients (%)
  White blood cell decreased, Grade 1: 6 (8) number of patients (%)
  White blood cell decreased, Grade 2: 14 (19) number of patients (%)
  White blood cell decreased, Grade 3: 17 (23) number of patients (%)
  White blood cell decreased, Grade 4: 3 (4) number of patients (%)
Total across the dose levels
  Febrile neutropenia or grade 3-4 neutropenia lasting more than 7 days: 7 patients
[2]
  neutropenia highest grade 3, DLT assessment period: 19%
  neutropenia highest grade 4, DLT assessment period: 31%
  neutropenia, frequency during the DLT assessment period: 57%
